From ChEMBL document CHEMBL4017517, “Small Molecule Inhibitors Simultaneously Targeting Cancer Metabolism and Epigenetics: Discovery of Novel Nicotinamide Phosphoribosyltransferase (NAMPT) and Histone Deacetylase (HDAC) Dual Inhibitors” (J Med Chem, 2017) come the findings set out here.

Active and inactive are the calls of the source. The rule behind the calls is not given here.

Series [1] relates to HCT-116. The series can be described thus: cells. The conditions noted are these: Homo sapiens, HCT-116, 72 h. Type of series: functional, cell-based.
The target of series [2] is Nicotinamide phosphoribosyltransferase (Homo sapiens, UniProt P43490). In words: Inhibition of human recombinant NAMPT using NAM as substrate preincubated for 5 mins followed by substrate addition measured after 15 mins by fluorescence assay.
Series [3] can be described thus: Cmax in BALB/C nude mouse at 25 mg/kg, po. Type of series: ADME, organism-based. Also noted: dose 25 mg/kg, route oral. Particulars: in vivo. In short, it runs like this: (§1)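 Mice given a single oral dose of 25 mg/kg. Plasma pharmacokinetics sampled to obtain terminal half-life and Cmax.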
Series [4] concerns the target Histone deacetylase 1 (Homo sapiens, UniProt Q13547). The series can be described thus: Inhibition of human recombinant HDAC1 (1 to 482 residues) expressed in Baculovirus using Ac-Leu-Gly-Lys(Ac)-AMC as substrate preincubated for 5 mins followed by substrate addition measured after 30 mins by fluorescence assay.
The test system of series [5] is Mus musculus. The series can be described thus: Toxicity in BALB/C nude mouse xenografted with human HCT116 cells assessed as change in body weight at 25 mg/kg, po administered as single dose for 14 consecutive days measured during compound dosing. Particulars: in vivo. Type of series: organism-based. In short, it runs like this: (§2)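 Male BALB/C nude mice (18–20 g) bearing subcutaneous HCT116 right-axilla tumors; treatment started at about 100–300 mm³. Five mice per treatment, eight controls. Dosed po 25 mg/kg/day for 14 consecutive days as suspension in 0.5% carboxymethyl cellulose; controls got vehicle. Tumor volume (1/2 × length × width²) and body weight recorded every 3 days. Sacrifice day 30–33 post-implant.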
For orientation: A xenograft is tissue or cells of one species grown in another, often human tumour cells in immunodeficient mice.

The test system of series [6] is HepG2. In words: cells. Type of series: functional, cell-based. Particulars: Homo sapiens, HepG2, 72 h.
Series [7] deals with HCT-116. In words: Antitumor activity against human HCT116 cells xenografted in BALB/C nude mouse assessed as tumor growth inhibition at 25 mg/kg, po administered as single dose for 14 consecutive days measured after 30 to 33 days post implantation. In kind it is functional, organism-based. In short, it runs like this:
as §2

Series [8] in a line: Terminal half life in BALB/C nude mouse at 25 mg/kg, po. In kind it is ADME, organism-based. The conditions noted are these: in vivo, read-out: beta t1/2 (converted). In short, it runs like this:
as §1

Series [9] deals with HCT-116. The series can be described thus: Antitumor activity against human HCT116 cells xenografted in BALB/C nude mouse assessed as tumor growth inhibition at 15 mg/kg, ip bid administered for 21 consecutive days measured after 30 to 33 days post implantation relative to control. Type of series: functional. Particulars: HCT-116, ip, read-out: TGI. In short, it runs like this:
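HCT116 cells implanted subcutaneously in right axilla of male BALB/C nude mice (18–20 g). Dosing began at tumor volume about 100–300 mm³; five mice per treatment, eight controls. Given ip bid for 21 consecutive days in 0.1% Tween 80 in normal saline, with vehicle controls. Caliper volume TV = 1/2 × a × b² measured every 3 days. Mice sacrificed day 30–33 post-implant; TGI calculated at end of treatment.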

The subject of series [10] is MDA-MB-231. In words: cells. In kind it is functional, cell-based. Particulars: Homo sapiens, MDA-MB-231, 72 h.

Sequence of Histone deacetylase 1 (Q13547 whole entry, the tested form may be a part): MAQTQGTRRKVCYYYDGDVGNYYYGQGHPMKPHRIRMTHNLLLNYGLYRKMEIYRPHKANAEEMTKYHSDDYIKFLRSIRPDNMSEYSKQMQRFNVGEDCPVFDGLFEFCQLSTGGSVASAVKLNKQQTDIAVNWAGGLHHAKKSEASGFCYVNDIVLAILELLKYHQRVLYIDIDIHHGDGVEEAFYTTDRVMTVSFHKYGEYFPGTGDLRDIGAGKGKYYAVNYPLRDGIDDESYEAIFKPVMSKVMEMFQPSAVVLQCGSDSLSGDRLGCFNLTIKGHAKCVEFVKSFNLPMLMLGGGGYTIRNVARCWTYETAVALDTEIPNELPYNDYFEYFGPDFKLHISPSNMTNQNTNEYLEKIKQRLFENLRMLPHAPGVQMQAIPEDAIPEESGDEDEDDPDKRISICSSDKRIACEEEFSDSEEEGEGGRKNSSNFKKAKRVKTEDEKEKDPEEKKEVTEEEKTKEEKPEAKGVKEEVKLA
Sequence of Nicotinamide phosphoribosyltransferase (P43490 whole entry): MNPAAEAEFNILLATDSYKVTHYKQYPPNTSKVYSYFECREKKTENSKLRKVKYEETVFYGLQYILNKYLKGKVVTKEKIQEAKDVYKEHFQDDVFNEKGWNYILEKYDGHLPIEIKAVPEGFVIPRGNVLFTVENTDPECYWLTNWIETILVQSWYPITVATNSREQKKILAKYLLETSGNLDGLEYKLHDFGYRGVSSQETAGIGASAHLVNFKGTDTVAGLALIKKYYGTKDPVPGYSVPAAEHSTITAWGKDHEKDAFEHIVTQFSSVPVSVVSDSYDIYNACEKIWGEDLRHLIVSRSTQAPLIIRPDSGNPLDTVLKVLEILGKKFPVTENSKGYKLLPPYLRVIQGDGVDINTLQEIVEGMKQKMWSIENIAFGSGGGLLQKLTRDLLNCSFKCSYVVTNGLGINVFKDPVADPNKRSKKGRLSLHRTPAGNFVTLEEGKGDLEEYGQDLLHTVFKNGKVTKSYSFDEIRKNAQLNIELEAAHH

What is called IC50 is the point on the concentration scale where inhibition reaches its midpoint. For orientation: Cmax means the maximum level reached in the sampled fluid or tissue. Regarding `Nc1ccccc1NC(=O)c1ccc(NC(=S)NCc2cccnc2)cc1`, the IC50 in series [1] was 1000 nM; in series [2] it was 116 to 120 nM; in [4], 1600 nM; in series [6], 4200 nM. Moreover, the highest level in [3] (Cmax) was 2300 nM. Besides, the Activity result in [5] is listed as “Non-Toxic”. In addition, the TGI result in series [7] is “Active”. The half-life in series [8] was 1.8 h.
Consider `O=C(/C=C/c1cccnc1)NCCCCC1CCN(C(=O)c2ccccc2)CC1` [DAPORINAD], for which the IC50 in series [1] was 1600 nM; in series [10] it was 1300 nM; in series [6], 890 nM. The inhibition in vivo at 15 mg/kg in series [9] was 39%.
